Bioassay records deposited in PubChem by Johns Hopkins Ion Channel Center.
RGS4 act = RGS4 potentiation or activation. B-score at 10 µM. 310,000 tested, 0.92% active. HEK293 M3R/inducible RGS4, carbachol calcium flux Fluo4; hits give low values;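 active = B-score of the integrated calcium signal more than 4 SD below the library mean, with starting fluorescence not abnormally high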;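 note: negative B-score means reduced calcium response which marks RGS4 activation or potentiation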
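Material: Inducible-RGS4 HEK293 cells carrying M3 receptor; also added: carbachol at ECmax as muscarinic agonist stimulus; incubation: compound preincubation 20 min at room temperature before agonist; signal: Fluo4-AM (2 µM) calcium-flux fluorescence, kinetic read; measure: integrated calcium ratio converted to B score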
RGS4 inh = inhibitors of human RGS4; 310,000 tested, 0.45% active; HEK293 M3R/RGS4 inducible, Fluo-4 calcium flux; hits give high values; triggered by carbachol at its EC20; B-score at 10 µM;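 active = B-score, a plate-corrected calcium signal, over three deviations above library mean, with baseline fluorescence within five deviations of library mean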;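 note: RGS4 expression induced by doxycycline in cells with stable M3 receptor; B-score is computed from the integrated fluorescence ratio over baseline after carbachol; higher B-score means a larger calcium signal and so more RGS4 inhibition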
Target sequence (P49798 whole entry, looked up): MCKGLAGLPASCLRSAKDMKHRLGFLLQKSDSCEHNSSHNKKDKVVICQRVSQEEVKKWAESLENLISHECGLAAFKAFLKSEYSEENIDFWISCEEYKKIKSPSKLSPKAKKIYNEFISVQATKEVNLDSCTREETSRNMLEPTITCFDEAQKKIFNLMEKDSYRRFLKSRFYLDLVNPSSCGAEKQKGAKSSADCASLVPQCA
MrgX1 allo act = human MrgX1 positive allosteric modulation, primary screen. Q96LB2. MrgX1-HEK293, Fluo-4 calcium flux, FDSS; hits give high values. B-score at 10 µM. 310,000 tested, 0.63% active;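 active = plate-corrected calcium response at least 3 library SD above typical, normal starting fluorescence, not activating the receptor alone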;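 note: compound read alongside a low EC10 to EC30 dose of BAM8-22 agonist; peak minus trough fluorescence over baseline measured at the second addition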
MrgX1 antag = antagonists of human MrgX1 receptor; 310,000 tested, 1.3% active; MRGX1-HEK293 calcium flux, Fluo-4, BAM8-22 antagonism; hits give low values; Q96LB2; AID 588676; B-score at 10 µM;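 active = calcium-response B-score plate-corrected more than 3 library SD below zero, starting fluorescence within 5 deviations, no agonist response on first addition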;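 note: peak minus trough fluorescence over baseline after final BAM8-22 challenge near maximal dose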
MrgX1 agonist = agonists of human MrgX1 receptor; 310,000 tested, 0.44% active; AID 588627; MrgX1-HEK293 cells, Fluo-4 calcium fluorescence, agonist mode; hits give high values; Q96LB2; B-score at 10 µM;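 active = calcium response B-score plate-corrected fluorescence ratio at least 3 library SD, with starting fluorescence B-score inside 5 SD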
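Material: MrgX1-expressing HEK293 cells / Dosing: compound as first of three additions / Incubation: overnight seeding, then 1 h dark dye loading / Signal: Fluo-4 NW calcium fluorescence / Evaluation: B-scored fluorescence response ratio / Benchmarks: positive and negative control wells on each plate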
RGS4 activ val = confirmation of RGS4 activators; shares compounds with RGS4 act; HEK293 M3R/RGS4 inducible, carbachol calcium flux Fluo4; inhibition, % at 10 µM; 1,100 tested, 89% active;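 active = inhibition above 3 SD of the buffer control wells, cut at about 41% in these data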;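 note: signal is the integrated peak-minus-minimum Fluo4 fluorescence over baseline ratio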
RGS4 act ctr = activity in cells without induced RGS4 expression; 1,100 tested, 82% active; AID 602283; HEK293 M3R non-induced RGS4, Fluo4 calcium flux; after carbachol challenge at its EC90; inhibition, % at 10 µM; shares compounds with RGS4 act;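 active = inhibition exceeding 3 SD of buffer-only control wells, cut at about 26% in these data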;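 note: percent drop in integrated peak-minus-baseline over baseline Fluo4 ratio after carbachol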
Large screens that a line does not name were inactive (follow-up assays come after a bar, where shown). Sampled rows, rich in hits. Any-hit rate of the full collection: about 3.5%.

Cc1cccc[n+]1CC(=O)N1c2ccccc2Sc2ccccc21	RGS4 act -14.1 | RGS4 activ val 92.0 | RGS4 act ctr 87.3
O=C(O)C(Cc1ccccc1)N1C(=O)/C(=C/c2ccccc2)SC1=S (stereo not drawn)	none
O=C(CN(Cc1ccccc1)S(=O)(=O)c1ccc2c(c1)OCCO2)N/N=C/c1ccc(F)cc1	none
O=C(c1ccc(S(=O)(=O)N2CCOCC2)cc1)N1CCN(c2cccc(Cl)c2)CC1	none
CCN1CCCC1CNC(=O)c1ccc(Sc2ccccc2Cl)c([N+](=O)[O-])c1 (stereo not drawn)	RGS4 act -7.1
CN1CCN(CC(=O)N2c3ccccc3Sc3ccccc32)CC1	RGS4 act -11 | RGS4 activ val 92 | RGS4 act ctr 76
Cc1cccc2c1Sc1ccc(Cl)cc1CC2N1CCNCC1 (stereo not drawn)	RGS4 act -7.6 | RGS4 activ val 93 | RGS4 act ctr 96
CCN1CCN(c2c(Cl)cccc2NC(=O)c2ccc([N+](=O)[O-])o2)CC1	RGS4 act -7.5
CCN(CC)C(=O)C12CC3CC(CC(Br)(C3)C1)C2	none
Cc1ccn(S(=O)(=O)c2ccc(C(C)(C)C)cc2)n1	RGS4 act -7.8 | RGS4 activ val 92 | RGS4 act ctr 26
Cc1ccc(NC(=O)CSc2nnc(C)n2CC2CCCO2)cc1 (stereo not drawn)	none
CN(Cc1ccccc1)S(=O)(=O)c1ccc(NS(=O)(=O)Cc2ccccc2)cc1	RGS4 act -8.8 | RGS4 activ val 85 | RGS4 act ctr 57
CCOc1ccc(CCNC(=O)c2ccc(CS(=O)Cc3ccc(Cl)cc3)o2)cc1OCC (stereo not drawn)	none
O=C(CC1C(=O)NCCN1Cc1c(F)cccc1Cl)NC1CCCC1 (stereo not drawn)	none
CCOc1ccc(-n2cc(-c3ccccc3)c3c(N4CCOCC4)ncnc32)cc1	RGS4 act -8.2 | RGS4 activ val 62 | RGS4 act ctr inactive
O=C(c1ccc2c(c1)OCO2)C1CCCN(Cc2c(F)ccc(F)c2F)C1 (stereo not drawn)	RGS4 act -7.9 | RGS4 activ val 92 | RGS4 act ctr 58
O=C1CC(c2ccco2)Cc2nc(N3CCN(Cc4ccc5c(c4)OCO5)CC3)ncc21 (stereo not drawn)	RGS4 act -8.94 | RGS4 activ val 88.5 | RGS4 act ctr 65.3
COc1cc(OC)cc(C(=O)NC2CC3CCC(C2)N3Cc2ccco2)c1 (stereo not drawn)	none (no result: MrgX1 allo act, MrgX1 antag, MrgX1 agonist)
ClC(Cl)(c1nnnn1-c1ccccc1)c1nnnn1-c1ccccc1	none (no result: RGS4 act, RGS4 inh)
CN(CCOC(=O)C1c2ccccc2Oc2ccccc21)C(C)(C)C	RGS4 act -7.9 | RGS4 activ val 93 | RGS4 act ctr 96
CC(c1nccs1)N(C)C(=O)CCc1nnc(Cc2c[nH]c3ccccc23)o1 (stereo not drawn)	none
CC(C)NS(=O)(=O)c1ccc(NC(=O)C(C)Oc2ccc(C(=O)c3ccccc3)cc2)cc1 (stereo not drawn)	RGS4 act -7.7, MrgX1 antag -8.6 | RGS4 activ val 70 | RGS4 act ctr 74
COc1cccc2cc(C(=O)CS(=O)(=O)c3ccc(C(C)(C)C)cc3)c(=O)oc12	none
Cc1ccccc1-n1ncc2c1CC(C)(C)CC2NC(=O)c1ccncc1 (stereo not drawn)	none
COc1ccc(N(C(=O)Nc2ccc(Cl)cc2)C2=NCCC2)cc1	RGS4 act -10 | RGS4 activ val 78 | RGS4 act ctr 38
COc1ccc2nc(C)cc(SCC(=O)N/N=C/c3ccc(O)c(O)c3)c2c1	RGS4 act -13 | RGS4 activ val inactive | RGS4 act ctr inactive
CC(C)Cn1c(N)c(C=O)c(=O)[nH]c1=O	none
COc1cc(NC(=O)Nc2cccc(Cl)c2)c(OC)cc1NC(=O)CN1CCCCC1	RGS4 act -11 | RGS4 activ val 38 | RGS4 act ctr inactive
COc1ccc(CCNc2nc(N3CCCCC3)nc(N3CCCCC3)n2)cc1OC	RGS4 act -8.36 | RGS4 activ val 76.5 | RGS4 act ctr 46.3
CC(NC(=S)Nc1c(Br)cccc1OC(F)F)C(C)(C)C (stereo not drawn)	none
COCCNC(=O)C(c1ccc(F)cc1)N(C(=O)CCC(=O)Nc1ccccn1)C1CCCCC1 (stereo not drawn)	none
